Results: ChEMBL document CHEMBL1158631, “Discovery of novel 1-phenyl-cycloalkane carbamides as potent and selective influenza fusion inhibitors” (Bioorg Med Chem Lett, 2010)
pEC50, pIC50: −log10 of the molar value.

Key:
[1] = Toxicity assessed as haemolysis in chicken RBC; type: cell-based, Gallus gallus, Erythrocyte; conditions: for pIC50: Gallus gallus, Erythrocyte, read-out: IC50
[2] = Antiviral activity against Influenza A virus (A/Weiss/43 (H1N1)) infected in MDCK cells assessed as inhibition of virus-induced cytopathic effect; type: functional, organism-based, Influenza A virus (A/Weiss/1943(H1N1))
Summary of the method: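 MDCK cells infected with influenza A/Weiss/43 (H1N1). Compounds were titrated at multiple doses after a primary single-dose screen. The read-out was protection from viral cytopathic effect, and EC50 is the concentration inhibiting 50% of cytopathic effect. Values are means of triplicate or of at least duplicate experiments.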

[3] = Cytotoxicity against MDCK cells; type: cell-based, Canis lupus familiaris; conditions: dog
Summary of the method: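 Uninfected MDCK cells were exposed to compounds. CC50 is the concentration inhibiting 50% of MDCK cell growth relative to control.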

In the case of `COC(=O)[C@@]1(C)CCC[C@]2(C)c3cc(OC)ccc3C(=O)C[C@@H]12`, the pIC50 [1] was 5.49, the pEC50 [2] was 6.05 and the CC50 [3] was 67 µM.
Work on `CN(C(=O)C1(c2ccccc2)CCCC1)c1cccc(C#N)c1` yielded a pEC50 [2] of 6.14 and a CC50 [3] of 56 µM.
With `CN(C(=O)C1(c2ccccc2)CCCC1)c1cccnc1` the pEC50 [2] was 4.79 and the CC50 [3] was greater than 100 µM.
`CN(C(=O)C1(c2ccc(Cl)cc2)CCC1)c1ccccc1` gave a pEC50 [2] of 6.57 and a CC50 [3] of 24 µM.
In the case of `CN(C(=O)C1(c2ccc(Cl)cc2)CCCCC1)c1ccccc1`, the pEC50 [2] was less than 5.00 and the CC50 [3] was 7.4 µM.
`CN(C(=O)C1(c2ccc(Cl)cc2)CCCC1)c1ccccc1` gave a pEC50 [2] of 6.72 and a CC50 [3] of 21 µM.
Work on `CN(C(=O)C1(c2ccccc2)CCCC1)c1cccc(Cl)c1` yielded a pEC50 [2] of 6.34 and a CC50 [3] of 17 µM.
Compound `CN(C(=O)C1(c2ccccc2)CCCC1)C1CCCCC1` has a pEC50 [2] of 6.35 and a CC50 [3] of 21 µM.
In the case of `CN(C(=O)C1(c2ccccc2)CCCC1)c1ccc(C#N)cc1`, the pEC50 [2] was 7.01 and the CC50 [3] was greater than 100 µM.
`COc1ccc(C2(C(=O)N(C)c3ccccc3)CCCC2)cc1` gave a pEC50 [2] of 6.12 and a CC50 [3] of 69 µM.
Work on `CN(C(=O)C1(c2ccccc2)CCCC1)c1ccc(C(F)(F)F)cc1` yielded a pEC50 [2] of 5.67 and a CC50 [3] of 21 µM.
`O=C(N1CCCc2ccccc21)C1(c2ccccc2)CCCC1` gave a pEC50 [2] of less than 4.00 and a CC50 [3] of 24 µM.
Compound `O=C(Nc1ccccc1)C1(c2ccccc2)CCCC1` has a pEC50 [2] of less than 4.00 and a CC50 [3] greater than 100 µM.
Work on `CN(C(=O)C1(c2ccccc2)CCCC1)c1ccccc1` yielded a pEC50 [2] of 6.62 and a CC50 [3] of 52 µM.
In the case of `CCN(C(=O)C1(c2ccccc2)CCCC1)c1ccccc1`, the pEC50 [2] was 6.59 and the CC50 [3] was 56 µM.
`O=C(N(CCO)c1ccccc1)C1(c2ccccc2)CCCC1` showed a pEC50 [2] of 6.24 and a CC50 [3] of 79 µM.
`CN(C(=O)C1(c2cccc(C(F)(F)F)c2)CCCC1)c1ccccc1` gave a pEC50 [2] of 5.65 and a CC50 [3] of 20 µM.
`CN(C(=O)C1(c2ccccc2)CCCC1)c1ccc(Cl)cc1` gave a pEC50 [2] of 7.10 and a CC50 [3] of 20 µM.
Compound `CN(C(=O)C1(c2ccc(Cl)cc2)CC1)c1ccccc1` has a pEC50 [2] of 5.73 and a CC50 [3] of 49 µM.
Compound `O=C(N1CCCCC1)C1(c2ccccc2)CCCC1` has a pIC50 [1] of 5.66, a pEC50 [2] of 5.68 and a CC50 [3] greater than 100 µM.
In the case of `O=C(N1CCOCC1)C1(c2ccccc2)CCCC1`, the IC50 ([1]; erythrocyte) was “Not Active”, the pEC50 [2] was 4.55 and the CC50 [3] was greater than 100 µM.
For `CN(C(=O)C1(c2ccccc2)CCCC1)c1ccccc1Cl`, the pEC50 [2] was 6.74 and the CC50 [3] was 23 µM.
Compound `CC1(C)C[C@H](O)C[C@](C)(CNC(=O)c2cc(Cl)ccc2O)C1` has a pIC50 [1] of 6.28, a pEC50 [2] of 7.22 and a CC50 [3] greater than 50 µM.
